Results of several laboratories.
DHFR: Dihydrofolate reductase (DHFR, Homo sapiens, UniProt P00374)
Tmem97: Sigma intracellular receptor 2 (Tmem97, Rattus norvegicus, UniProt Q5U3Y7)

The inhibition of Cc1ccc(NC(=S)NN=Cc2ccc(N3CCCCC3)cc2)cc1 is reported as 84.4% (DHFR; enzyme activity; inhibitor; 500 µM).
The remaining activity of CNc1ncc2c(/C=C/C(=O)N3CCC(OC)CC3)nn(Cc3cccc(C(F)(F)F)c3)c2n1 is reported as 119% (Activin receptor type-2B (ACVR2B, Homo sapiens, UniProt Q13705); enzyme activity; inhibitor; radiometric; 1 µM).
S=C(NN=Cc1ccc(N2CCCCC2)cc1)Nc1c(Cl)cccc1Cl has an inhibition of 83.2% (DHFR; enzyme activity; inhibitor; 500 µM).
Cc1cc([C@@H](C)Nc2ccccc2C(=O)O)c2nc(N3CCC(F)(F)CC3)c(C#N)c(=O)n2c1 gave a remaining binding of 100% (Casein kinase I isoform delta (CSNK1D, Homo sapiens, UniProt P48730); binding; competition with immobilised ligand; 10 µM).
The inhibition of C[C@H]1c2nc3ccccc3c(-c3ccccc3)c2[C@H]2C[C@@H]1N(Cc1ccccc1)C[C@]2(C)O is reported as 0% (Tmem97; ligand displacement; radioligand; 1 µM).
With S=C(NN=Cc1ccc(N2CCCCC2)cc1)Nc1ccccc1 the inhibition was 90.1% (DHFR; enzyme activity; inhibitor; 500 µM).
COc1cc(-c2cncc3c2CN(C)Cc2cc(N4CCNCC4)ccc2-3)cc(OC)c1OC gave a remaining activity of 102% (Serine/threonine-protein kinase MRCK gamma (CDC42BPG, Homo sapiens, UniProt Q6DT37); enzyme activity; inhibitor; 1 µM).
With CC(C)OC(=O)CNc1cccc(CN(Cc2ccc(-n3cccn3)cc2)S(=O)(=O)c2cccnc2)n1 the inhibition was no less than 50% (Rho-associated protein kinase 2 (ROCK2, Homo sapiens, UniProt O75116); enzyme activity; inhibitor; 10 µM).
With COc1cc([C@@H]2c3cc4c(cc3[C@@H](O[C@@H]3O[C@@H]5CO[C@@H](C)O[C@H]5[C@H](O)[C@H]3O)[C@H]3COC(=O)[C@H]23)OCO4)cc(OC)c1O the inhibition was 89.5% (DNA topoisomerase 2-alpha (TOP2A, Homo sapiens, UniProt P11388); enzyme activity; inhibitor; 7.8 µM).
The inhibition of COc1ccc(CN2C[C@](C)(O)[C@@H]3C[C@H]2[C@@H](C)c2nc4ccccc4c(-c4ccccc4)c23)cc1 is reported as 0% (Tmem97; ligand displacement; radioligand; 1 µM).
The inhibition of S=C(NCc1ccccc1)NN=Cc1ccc(N2CCCCC2)cc1 is reported as 82.8% (DHFR; enzyme activity; inhibitor; 500 µM).
For C=CC(=O)N1CCC(COCC(=O)N2CCN(c3nc(-c4cnc(N)nc4C(F)F)nc(N4CCOC[C@@H]4C)n3)CC2)CC1, the remaining binding was 90% (BMP-2-inducible protein kinase (BMP2K, Homo sapiens, UniProt Q9NSY1); binding; competition with immobilised ligand; 1 µM).
